For series [1], the system named is HUVEC. Kind of series: Antiangiogenic activity in HUVEC on Matrigel assessed as reduction of bFGF-induced tube branches measured per square mm at 10 uM after 16 hrs by microscopic analysis. In kind it is functional. The method in brief:
(§1)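 HUVEC (passages 2-7, cultured in EGM) seeded at 5000 cells/well on Matrigel-precoated wells with test compound, with or without bFGF 30 ng/mL. Vehicle up to 1% DMSO in medium. Incubated 16 h at 37 °C. Capillary-like tubes examined by microscopy with camera and counted as tubes per square millimeter. Quadruplicate, repeated three times; mean ± SEM; Newman-Keuls test after ANOVA.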

For series [2], the system named is HUVEC. Kind of series: Cytotoxicity against HUVEC assessed as change in cell morphology at 10 uM after 16 hrs by flow cytometry using Annexin V/propidium staining. In kind it is cell-based. The settings on record: human. The method in brief:
(§2)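 HUVEC exposed 16 h to 1 or 10 μM cyclopeptide; morphology examined. For flow cytometry, cells were detached and fixed 15 min in 1% paraformaldehyde, then PBS-washed. They were resuspended in 10 mM Hepes/NaOH pH 7.4, 140 mM NaCl, 5 mM CaCl₂ with Annexin-V-Fluos and propidium iodide, kept 15 min at room temperature in the dark, then analyzed for intact, apoptotic and necrotic cells.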
In general terms: In flow cytometry, cells or beads pass a laser one at a time.

The target in series [3] is T1, Integrin alpha-V/beta-3 (Homo sapiens, UniProt P05106+P06756). Put plainly: Inhibition of alphavbeta3 integrin-mediated cell adhesion in HUVEC on vitronectin coated plate after 30 mins.
T1 sequence (P05106 27-788 limits assumed): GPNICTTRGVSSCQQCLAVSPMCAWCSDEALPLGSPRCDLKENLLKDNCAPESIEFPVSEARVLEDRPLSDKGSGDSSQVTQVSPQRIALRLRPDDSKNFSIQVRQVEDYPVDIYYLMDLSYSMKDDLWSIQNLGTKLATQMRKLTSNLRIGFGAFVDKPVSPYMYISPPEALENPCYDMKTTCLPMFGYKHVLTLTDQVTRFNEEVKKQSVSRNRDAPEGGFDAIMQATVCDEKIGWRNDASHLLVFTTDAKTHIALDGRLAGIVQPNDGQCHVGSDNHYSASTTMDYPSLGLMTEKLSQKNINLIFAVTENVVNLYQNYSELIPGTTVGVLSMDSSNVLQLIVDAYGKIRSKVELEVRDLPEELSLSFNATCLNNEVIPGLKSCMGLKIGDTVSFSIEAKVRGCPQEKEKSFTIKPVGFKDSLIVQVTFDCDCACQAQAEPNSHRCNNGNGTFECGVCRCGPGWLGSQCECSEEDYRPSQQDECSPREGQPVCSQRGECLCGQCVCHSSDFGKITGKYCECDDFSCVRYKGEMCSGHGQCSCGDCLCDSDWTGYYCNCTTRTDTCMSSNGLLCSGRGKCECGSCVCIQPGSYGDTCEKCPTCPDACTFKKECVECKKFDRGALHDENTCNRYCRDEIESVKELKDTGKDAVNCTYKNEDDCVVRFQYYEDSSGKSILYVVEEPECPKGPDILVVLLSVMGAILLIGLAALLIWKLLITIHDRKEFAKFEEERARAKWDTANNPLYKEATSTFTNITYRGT
T1 sequence (P06756 31-889 limits assumed): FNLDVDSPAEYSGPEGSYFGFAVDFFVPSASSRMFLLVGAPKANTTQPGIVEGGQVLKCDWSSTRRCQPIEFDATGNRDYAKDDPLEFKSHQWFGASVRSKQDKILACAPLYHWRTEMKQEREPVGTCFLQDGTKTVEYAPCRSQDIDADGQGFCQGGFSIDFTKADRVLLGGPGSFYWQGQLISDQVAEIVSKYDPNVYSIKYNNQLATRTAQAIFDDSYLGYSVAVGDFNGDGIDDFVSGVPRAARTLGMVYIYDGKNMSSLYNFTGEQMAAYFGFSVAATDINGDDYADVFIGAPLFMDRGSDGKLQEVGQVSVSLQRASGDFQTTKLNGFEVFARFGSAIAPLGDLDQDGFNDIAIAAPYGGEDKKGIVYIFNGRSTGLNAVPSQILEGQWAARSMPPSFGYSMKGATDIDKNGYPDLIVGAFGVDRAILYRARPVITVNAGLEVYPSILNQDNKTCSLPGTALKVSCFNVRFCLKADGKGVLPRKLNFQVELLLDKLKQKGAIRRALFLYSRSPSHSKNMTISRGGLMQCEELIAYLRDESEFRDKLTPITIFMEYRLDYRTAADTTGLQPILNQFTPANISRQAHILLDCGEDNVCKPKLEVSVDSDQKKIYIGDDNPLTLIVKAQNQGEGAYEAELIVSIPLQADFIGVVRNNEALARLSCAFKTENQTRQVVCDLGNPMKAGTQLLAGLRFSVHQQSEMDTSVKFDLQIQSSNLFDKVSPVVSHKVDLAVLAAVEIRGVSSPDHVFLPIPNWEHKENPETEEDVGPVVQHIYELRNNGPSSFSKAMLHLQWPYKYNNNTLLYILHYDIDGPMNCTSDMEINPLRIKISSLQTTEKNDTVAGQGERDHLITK
T1 sequence (P06756 891-1048 limits assumed): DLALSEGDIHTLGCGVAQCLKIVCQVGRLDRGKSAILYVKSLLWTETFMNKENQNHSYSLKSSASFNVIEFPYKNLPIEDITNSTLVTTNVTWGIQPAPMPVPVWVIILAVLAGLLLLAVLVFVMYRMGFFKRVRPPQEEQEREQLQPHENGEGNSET
Series [4] relates to HUVEC. Kind of series: Cytotoxicity against HUVEC assessed as increase in level of necrotic cells at 10 uM after 16 hrs by flow cytometry using Annexin V/propidium staining. In kind it is cell-based. As to conditions: human. An outline of the steps: as §2
Series [5] deals with T1, Integrin alpha-V/beta-3. Put plainly: Inhibition of alphavbeta3 integrin-mediated cell adhesion in human SK-MEL-24 cells on fibronectin coated plate after 30 mins. In kind it is cell-based.
The subject of series [6] is HUVEC. Put plainly: Cytotoxicity against HUVEC assessed as change in cell morphology at 1 uM after 16 hrs by flow cytometry using Annexin V/propidium staining. The class given is cell-based. The settings on record: human. The method in brief: as §2
The test system of series [7] is HUVEC. Kind of series: Cytotoxicity against HUVEC assessed as increase in level of necrotic cells at 1 uM after 16 hrs by flow cytometry using Annexin V/propidium staining. In kind it is cell-based. The settings on record: human. An outline of the steps:
as §2

For another series, the target named is Integrin alpha-5/beta-1 (Homo sapiens, UniProt P05556+P08648). Put plainly: Inhibition of alpha5beta1 integrin-mediated cell adhesion in human K562 cells on fibronectin coated plate after 30 mins. In kind it is cell-based. The method in brief: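 Wells coated overnight at 4 °C with fibronectin or vitronectin (10 μg/mL). Cells were preincubated 30 min at room temperature with compound (≤1% DMSO), then plated at 50000/well and left 1 h at room temperature. After PBS wash, adherent cells were quantified by hexosaminidase substrate read at 405 nm against a calibration curve. Quadruplicate, ≥3 repeats; IC50 calculated.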
Integrin alpha-5/beta-1, sequence (P05556 21-798 limits assumed): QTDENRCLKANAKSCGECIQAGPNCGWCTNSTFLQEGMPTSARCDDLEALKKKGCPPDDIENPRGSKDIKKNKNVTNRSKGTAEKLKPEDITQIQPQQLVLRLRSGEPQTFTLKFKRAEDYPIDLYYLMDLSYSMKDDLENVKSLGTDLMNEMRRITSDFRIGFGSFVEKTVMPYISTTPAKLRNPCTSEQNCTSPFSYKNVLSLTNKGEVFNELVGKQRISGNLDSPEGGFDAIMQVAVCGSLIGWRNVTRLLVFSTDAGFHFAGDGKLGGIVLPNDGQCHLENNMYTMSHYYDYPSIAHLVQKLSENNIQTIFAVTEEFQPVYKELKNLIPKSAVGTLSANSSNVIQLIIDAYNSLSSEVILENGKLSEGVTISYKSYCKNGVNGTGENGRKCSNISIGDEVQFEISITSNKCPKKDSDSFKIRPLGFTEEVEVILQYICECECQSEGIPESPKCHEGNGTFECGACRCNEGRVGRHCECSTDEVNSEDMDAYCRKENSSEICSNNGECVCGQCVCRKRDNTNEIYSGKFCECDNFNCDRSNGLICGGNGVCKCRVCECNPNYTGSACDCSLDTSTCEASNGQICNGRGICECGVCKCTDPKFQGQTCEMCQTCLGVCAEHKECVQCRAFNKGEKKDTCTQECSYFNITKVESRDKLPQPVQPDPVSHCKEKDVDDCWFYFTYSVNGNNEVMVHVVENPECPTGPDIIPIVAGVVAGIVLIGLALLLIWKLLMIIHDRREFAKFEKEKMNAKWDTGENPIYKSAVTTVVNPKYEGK
Integrin alpha-5/beta-1, sequence (P08648 42-894 limits assumed): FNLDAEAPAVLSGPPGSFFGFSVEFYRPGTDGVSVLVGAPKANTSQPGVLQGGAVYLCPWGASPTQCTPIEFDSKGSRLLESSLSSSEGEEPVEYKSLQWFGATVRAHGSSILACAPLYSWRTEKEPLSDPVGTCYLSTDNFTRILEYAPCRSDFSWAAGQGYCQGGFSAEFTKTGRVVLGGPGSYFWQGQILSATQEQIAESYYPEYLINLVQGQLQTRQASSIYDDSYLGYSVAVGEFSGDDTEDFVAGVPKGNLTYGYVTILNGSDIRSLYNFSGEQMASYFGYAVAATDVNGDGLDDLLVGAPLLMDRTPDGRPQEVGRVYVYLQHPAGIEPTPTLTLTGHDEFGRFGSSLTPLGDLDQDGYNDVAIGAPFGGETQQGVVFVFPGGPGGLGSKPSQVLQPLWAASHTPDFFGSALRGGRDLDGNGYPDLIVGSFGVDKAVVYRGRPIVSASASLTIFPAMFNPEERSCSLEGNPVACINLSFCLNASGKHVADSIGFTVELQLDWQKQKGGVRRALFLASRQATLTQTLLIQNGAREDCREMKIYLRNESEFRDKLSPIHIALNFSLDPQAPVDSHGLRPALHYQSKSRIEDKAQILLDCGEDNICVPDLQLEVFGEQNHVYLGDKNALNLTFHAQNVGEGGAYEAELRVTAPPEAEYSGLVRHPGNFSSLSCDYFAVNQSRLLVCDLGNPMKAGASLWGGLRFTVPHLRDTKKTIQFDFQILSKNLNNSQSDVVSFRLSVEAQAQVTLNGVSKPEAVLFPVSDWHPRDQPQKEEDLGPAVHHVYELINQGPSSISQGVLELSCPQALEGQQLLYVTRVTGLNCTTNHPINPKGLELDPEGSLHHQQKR
Integrin alpha-5/beta-1, sequence (P08648 895-1049 limits assumed): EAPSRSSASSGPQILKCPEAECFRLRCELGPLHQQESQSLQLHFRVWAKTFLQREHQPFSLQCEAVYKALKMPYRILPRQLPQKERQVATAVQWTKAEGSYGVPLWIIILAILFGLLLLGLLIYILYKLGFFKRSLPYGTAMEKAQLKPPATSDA

The test system of series [8] is HUVEC. Put plainly: Antiangiogenic activity in HUVEC on Matrigel assessed as inhibition of bFGF-induced tube formation at 1 uM after 16 hrs. The class given is functional, cell-based. The settings on record: Homo sapiens. An outline of the steps: as §1
The subject of series [9] is HUVEC. Kind of series: Inhibition of bFGF-induced angiogenesis in HUVEC on Matrigel assessed as endothelial morphogenesis at 1 uM after 16 hrs by microscopic analysis. In kind it is functional, cell-based. As to conditions: Homo sapiens. The method in brief:
as §1

Series [10] deals with HUVEC. Put plainly: Inhibition of bFGF-induced angiogenesis in HUVEC cells on Matrigel assessed as number of tube branches at 10 nM after 16 hrs by microscopic analysis. The class given is functional, cell-based. As to conditions: Homo sapiens. An outline of the steps: as §1
The subject of series [11] is HUVEC. Put plainly: Inhibition of bFGF-induced angiogenesis in HUVEC on Matrigel assessed as number of tube branches at 100 to 500 nM after 16 hrs by microscopic analysis. The class given is functional, cell-based. As to conditions: Homo sapiens. The method in brief:
as §1

Where [12] appears, read: in the assay text read “at 1 uM” for “at 10 uM”.

Active and inactive are the calls of the source. The rule behind the calls is not given here. Non-standard residues stand in square brackets, D forms with d. Residues, ends and D or L forms follow the SMILES beside them.

`N=C(N)NCCC[C@H]1NC(=O)CC(=O)N[C@@H](CC(=O)O)C(=O)N[C@H](Cc2ccccc2)CNC1=O`: the result with HUVEC [1] (Homo sapiens) was inactive.
Take `N=C(N)NCCC[C@H]1NC(=O)CC(=O)N[C@H](CC(=O)O)C(=O)N[C@@H](Cc2ccccc2)CNC1=O`: in the series with HUVEC [1] (Homo sapiens), the outcome was inactive.
Broadly, the IC50 is the concentration that inhibits the measured activity by half. Consider `NC(N)=NCCC[C@H]1NC(=O)CC(=O)N[C@H](CC(=O)O)C(=O)N[C@H](Cc2ccccc2)CNC1=O`, for which the Activity result in the series on HUVEC [2], with HUVEC [4], with HUVEC [6] and in the series on HUVEC [7] was “Non-toxic” each time. In addition, the IC50 at Integrin alpha-V/beta-3 [3], on Integrin alpha-V/beta-3 [5] and at Integrin alpha-5/beta-1 was above 100 µM throughout.
For the molecule `CC(C)[C@@H]1NC(=O)[C@@H](Cc2ccccc2)NC(=O)[C@H](CC(=O)O)NC(=O)[C@H](C)NC(=O)[C@H](CCCN=C(N)N)NC1=O` (cyclo(AD[dF]VR)), the IC50 against Integrin alpha-V/beta-3 [3], against Integrin alpha-V/beta-3 [5] and on Integrin alpha-5/beta-1 was above 100 µM in each case.
As to `NC(N)=NCCC[C@H]1NC(=O)CC(=O)N[C@H](CC(=O)O)C(=O)N[C@@H](Cc2ccccc2)CNC1=O`, the Activity entry in the series on HUVEC [2], with HUVEC [4], in the series on HUVEC [6] and in the series on HUVEC [7] was “Non-toxic” throughout. The IC50 on Integrin alpha-V/beta-3 [3], at Integrin alpha-V/beta-3 [5] and on Integrin alpha-5/beta-1 was above 100 µM in each case.
Consider `NC(N)=NCCC[C@@H]1NC(=O)CC(=O)N[C@@H](CC(=O)O)C(=O)N[C@H](Cc2ccccc2)CNC1=O`, for which the Activity result with HUVEC [2], in the series with HUVEC [4], in the series on HUVEC [6] and in the series with HUVEC [7] was “Non-toxic” each time. The IC50 worked out at 0.24 µM against Integrin alpha-V/beta-3 [3], 0.18 µM at Integrin alpha-V/beta-3 [5] and 0.024 µM on Integrin alpha-5/beta-1.
Regarding `NC(N)=NCCC[C@H]1NC(=O)CC(=O)N[C@@H](CC(=O)O)C(=O)N[C@H](Cc2ccccc2)CNC1=O`, the Activity entry in the series with HUVEC [2], in the series on HUVEC [4], with HUVEC [6] and in the series with HUVEC [7] was “Non-toxic” throughout. In addition, the IC50 at Integrin alpha-V/beta-3 [3], against Integrin alpha-V/beta-3 [5] and on Integrin alpha-5/beta-1 was above 100 µM each time.
Take `CC(C)[C@@H]1NC(=O)[C@@H](Cc2ccccc2)NC(=O)[C@H](CC(=O)O)NC(=O)CNC(=O)[C@H](CCCN=C(N)N)NC1=O` [CYCLORGDFV]: at Integrin alpha-5/beta-1, the IC50 was found to be 34.7 µM.
For the molecule `N=C(N)NCCC[C@H]1NC(=O)CC(=O)N[C@H](CC(=O)O)C(=O)N[C@H](Cc2ccccc2)CNC1=O`, in the series with HUVEC [1] (Homo sapiens), the result was inactive.
For the molecule `N=C(N)NCCC[C@@H]1NC(=O)CC(=O)N[C@H](CC(=O)O)C(=O)N[C@@H](Cc2ccccc2)CNC1=O`, the Activity result in the series on HUVEC [2], with HUVEC [4], with HUVEC [6] and in the series on HUVEC [7] was “Non-toxic” throughout. Also, the IC50 against Integrin alpha-V/beta-3 [3], against Integrin alpha-V/beta-3 [5] and against Integrin alpha-5/beta-1 was above 100 µM each time. Further, the result in the series on HUVEC [1] (Homo sapiens) was inactive.
Regarding `N=C(N)NCCC[C@@H]1NC(=O)CC(=O)N[C@H](CC(=O)O)C(=O)N[C@H](Cc2ccccc2)CNC1=O`, the Activity entry in the series with HUVEC [2], with HUVEC [4], in the series on HUVEC [6] and with HUVEC [7] was “Non-toxic” in each case. The IC50 on Integrin alpha-V/beta-3 [3] stood at 0.92 µM; on Integrin alpha-V/beta-3 [5] it was 2.1 µM; at Integrin alpha-5/beta-1, 1.3 µM. The result with HUVEC [1] (Homo sapiens) was inactive.
In the case of `N=C(N)NCCC[C@H]1NC(=O)CC(=O)N[C@@H](CC(=O)O)C(=O)N[C@@H](Cc2ccccc2)CNC1=O`, the Activity result with HUVEC [2], with HUVEC [4], with HUVEC [6] and in the series on HUVEC [7] was “Non-toxic” throughout. The IC50 against Integrin alpha-V/beta-3 [3] was found to be 1.5 µM; against Integrin alpha-V/beta-3 [5] it was 2.3 µM; on Integrin alpha-5/beta-1, 4.7 µM. In the series on HUVEC [1] (Homo sapiens), the outcome was inactive.
Take `N=C(N)NCCC[C@@H]1NC(=O)CC(=O)N[C@@H](CC(=O)O)C(=O)N[C@@H](Cc2ccccc2)CNC1=O`: the Activity entry in the series with HUVEC [2] is “Non-toxic”; with HUVEC [1] (setting [12]), 6.8; in the series with HUVEC [4], “Non-toxic”; in the series on HUVEC [6], “Non-toxic”; with HUVEC [7], “Non-toxic”. The IC50 is 25.2 µM at Integrin alpha-V/beta-3 [3], 11 µM against Integrin alpha-V/beta-3 [5] and 0.52 µM against Integrin alpha-5/beta-1. The result in the series with HUVEC [8] and with HUVEC [9] was Active. Also, the outcome with HUVEC [10] and in the series with HUVEC [11] was inactive.
Take `N=C(N)NCCC[C@@H]1NC(=O)CC(=O)N[C@@H](CC(=O)O)C(=O)N[C@H](Cc2ccccc2)CNC1=O`: in the series on HUVEC [1] (setting [12]), the Activity was determined as 5.1. The outcome in the series with HUVEC [8] and in the series on HUVEC [9] was Active. The outcome with HUVEC [10] and with HUVEC [11] was inactive.
